Consider one compound from ChEMBL document CHEMBL1131206, “Synthesis, anticonvulsant activity, and structure-activity relationships of sodium channel blocking 3-aminopyrroles” (J Med Chem, 1998).

The ED50 is the dose that gives a 50% effect, or the effect in half of the subjects. High values mean weaker potency, low ones greater potency.

Common to all, as to type: functional
Experiment [1] relates to Mus musculus. The experiment is described as follows: Anticonvulsant activity was measured by maximal electroshock seizure test in mice by ip administration. In outline:
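Male albino CF No. 1 mice (18–25 g) were dosed ip and tested by maximal electroshock at the previously determined time of peak effect. Groups of at least eight mice received various doses until at least two points fell between 0% and 100% protection. ED50 and its 95% confidence interval were calculated. Single-dose entries give protection percentage at the indicated dose.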
A general note: Protection in the maximal electroshock model is a classic sign of anticonvulsant action.

For experiment [2], the system named is Rattus norvegicus. The experiment is described as follows: Minimal motor impairment activity by Rotarod test in rat following p.o. administration. The conditions noted are these: po. In outline:
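Minimal motor impairment in male Sprague–Dawley rats (100 g) after oral dosing was judged at the time of peak effect. The criterion was overt ataxia, abnormal gait and stance, and/or loss of placing response and muscle tone. Groups had at least eight rats across various doses, and the median impairing dose with its 95% confidence interval was calculated.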
On the technique in general: Falling from the rotarod earlier than controls is read as motor impairment.

The test system of experiment [3] is Rattus norvegicus. The experiment in a line: Anticonvulsant activity in corneal kindled rats was determined when 50 mg/kg was administered intraperitoneally. The conditions noted are these: route intraperitoneal. In outline: (§1)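 Male Sprague–Dawley rats (100 g) kindled by daily corneal stimulation at 8 mA/60 Hz for 4 s until 10 consecutive stage 5 seizures (rearing and falling with clonus). Drug was given ip in 0.5% methyl cellulose in water at 0.04 mL/10 g body weight. Read-out was seizure score; abolition of the generalized (stage 4–5) seizure was the endpoint.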

The subject of experiment [4] is Rattus norvegicus. The experiment is described as follows: Anticonvulsant activity in corneal kindled rats was determined when 75 mg/kg was administered intraperitoneally. As to conditions: route intraperitoneal. In a few lines: as §1
Experiment [5] relates to Rattus norvegicus. The experiment is described as follows: Anticonvulsant activity in corneal kindled rats was determined when 100 mg/kg was administered intraperitoneally. As to conditions: route intraperitoneal. In a few lines:
as §1

For experiment [6], the system named is Rattus norvegicus. The experiment is described as follows: Anticonvulsant activity in corneal kindled rats was determined when 10 mg/kg was administered intraperitoneally. As to conditions: route intraperitoneal. In outline: as §1
In experiment [7] the test system is Rattus norvegicus. The experiment is described as follows: Anticonvulsant activity in corneal kindled rats was determined when 150 mg/kg was administered intraperitoneally. The conditions noted are these: route intraperitoneal. In outline: as §1
Experiment [8] has as its system Rattus norvegicus. The experiment in a line: Anticonvulsant activity in corneal kindled rats was determined when 25 mg/kg was administered intraperitoneally. As to conditions: route intraperitoneal. In outline:
as §1

Experiment [9] deals with Mus musculus. The experiment in a line: Minimal motor impairment activity by Rotarod test in mice following i.p. administration. As to conditions: ip. In outline:
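Rotorod neurotoxicity test in male albino CF No. 1 mice dosed ip, run at the time of peak effect. Impairment was defined as failure to keep equilibrium for 60 s in each of three trials on the rotating rod. With groups of at least eight mice across various doses, the median motor-impairing dose and its 95% confidence interval were calculated.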

Bounds are passed on as bounds.

As to `O=C1NC(=O)C(c2ccccc2)(c2ccccc2)N1` [PHENYTOIN], the ED50 was 6.5 mg/kg in experiment [1], greater than 500 mg/kg in [2] and 42.8 mg/kg in experiment [9]. Moreover, the Seizure score was 4.4 in [3]; 3.7 in experiment [4]; 3 in experiment [5]; 5 in experiment [6]; 3 in experiment [7]; 4.7 in experiment [8].
